Experiments:
[1] = test system: advanced or metastatic solid tumours; experiment: Preliminary antitumour activity; type: in vivo, human
FGFR and VEGFR pathways = experiment: Soluble biomarkers of FGFR and VEGFR pathways; set-up: species or system human; details: in vivo
How it was run: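 Plasma FGF23, sVEGFR2, sVEGFR1, VEGF, FGF2 and PGF were sampled at baseline, day 8 and day 29 during oral test compound dosing and analysed in batches during or at study end. Values are expressed as percentage change from baseline (day 1 predose).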

UGT1A1 = details: human liver microsomes; cited from earlier work

`Cn1cc(-c2ccc3c(c2)ncn3-c2cc(NS(=O)(=O)C3CC3)cc(-c3ccc(F)cc3F)c2)cn1` [ODM-203] gave an overall response rate ([1]; RECIST, all evaluable (7/76 patients)) of 9.2%, a disease control rate ([1]; all evaluable) of 57.9% and a median progression-free survival ([1]; non-FGFR patients) of 12.4 weeks. For the same compound, the disease control rate ([1]; non-FGFR tumours) was 52.3%, the overall response rate ([1]; non-FGFR tumours (3/44)) was 6.8% and the “patients without disease progression at 16 weeks” value ([1]; non-FGFR tumours (16/42)) was 38.1%. For the same compound, the “patients without disease progression at 16 weeks” value ([1]; overall (24/71)) was 33.8%, the median progression-free survival ([1]; patients with FGFR aberration(s)) was 16.1 weeks and the disease control rate ([1]; tumours with FGFR aberrations) was 65.6%. The overall response rate ([1]; tumours with FGFR aberrations (4/32)) was 12.5%, the “patients without disease progression at 16 weeks” value ([1]; tumours with FGFR aberrations (8/29)) was 27.6% and the “percentage mean changes in soluble markers FGF23, VEGFR2, VEGF and PGF” value (FGFR and VEGFR pathways) was “appeared to be dose dependent”. The IC50 (UGT1A1) was 100 nM.

Source: PMC7709506 (ESMO Open, 2020)
